Measurements from ChEMBL document CHEMBL1212762, “In vivo activity of ceftobiprole in murine skin infections due to Staphylococcus aureus and Pseudomonas aeruginosa” (Antimicrob Agents Chemother, 2010).

Key:
Pseudomonas aeruginosa [1] = assay: Antimicrobial activity against Pseudomonas aeruginosa OC 4354 infected in immunocompromized SKH1 mouse assessed as log change in bacterial colony forming unit at 25 mg/kg/day, sc; format: functional; details: route subcutaneous
Procedure, shortened: (§1)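 Female SKH1 hairless mice made neutropenic with ip cyclophosphamide (150 mg/kg 5 days and 100 mg/kg 1 day before infection). 0.2 ml s.c. Cytodex bead (0.1% vol/vol) inoculum in BHI: OC 4351 left flank, OC 4354 right flank. Drug s.c. at 1, 3, 25, 27 h postinfection. Killed at 48 h; skin homogenised in saline, plated on TSA 18 h 37°C; Δlog CFU/g versus inoculum. 5 mice/dose, run twice.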

Pseudomonas aeruginosa [2] = assay: Antimicrobial activity against Pseudomonas aeruginosa OC 4351 infected in immunocompromized SKH1 mouse assessed as log change in bacterial colony forming unit at 25 mg/kg/day, sc; format: functional; details: route subcutaneous; procedure, shortened: as §1
Plasma [3] = assay: fCmax in immunocompromized SKH1 mouse plasma at 50 mg/kg, sc; format: ADME, organism-based; design: dose 50 mg/kg, route subcutaneous; details: in vivo
Procedure, shortened: (§2)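 Female SKH1 hairless mice, immunocompetent or cyclophosphamide-neutropenic, infected s.c. with MRSA OC 8525 or P. aeruginosa OC 4354 on the Cytodex beads (left flank), sterile beads on the right. Single dose 24 h later: s.c. at the nape, or linezolid 50 mg/kg oral. Plasma and skin (DMSO homogenate) sampled over time, HPLC with diode array.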

Pseudomonas aeruginosa [4] = assay: Antimicrobial activity against Pseudomonas aeruginosa OC 4351 infected in immunocompromized SKH1 mouse assessed as log change in bacterial colony forming unit at 1.6 mg/kg/day, sc; format: functional; details: route subcutaneous; procedure, shortened: as §1
Pseudomonas aeruginosa [5] = assay: Antimicrobial activity against Pseudomonas aeruginosa OC 4351 infected in immunocompromized SKH1 mouse assessed as log change in bacterial colony forming unit at 100 mg/kg/day, sc; format: functional; details: route subcutaneous; procedure, shortened: as §1
Pseudomonas aeruginosa [6] = assay: Antimicrobial activity against Pseudomonas aeruginosa OC 4354 infected in immunocompromized SKH1 mouse assessed as log change in bacterial colony forming unit at 100 mg/kg/day, sc; format: functional; details: route subcutaneous; procedure, shortened: as §1
Pseudomonas aeruginosa [7] = assay: Antimicrobial activity against Pseudomonas aeruginosa OC 4354 infected in immunocompromized SKH1 mouse assessed as log change in bacterial colony forming unit at 6.2 mg/kg/day, sc; format: functional; details: route subcutaneous; procedure, shortened: as §1
Pseudomonas aeruginosa [8] = assay: Antimicrobial activity against Pseudomonas aeruginosa OC 4351 infected in immunocompromized SKH1 mouse assessed as log change in bacterial colony forming units at 25 mg/kg/day, sc; format: functional; details: route subcutaneous; procedure, shortened: as §1
[9] = Tmax in immunocompromized SKH1 mouse plasma at 50 mg/kg, sc; format: ADME, organism-based; design: dose 50 mg/kg, route subcutaneous; procedure, shortened: as §2
Pseudomonas aeruginosa [10] = assay: Antimicrobial activity against Pseudomonas aeruginosa OC 4354 assessed as inhibition of growth by broth microdilution method; format: functional
Pseudomonas aeruginosa [11] = assay: Antimicrobial activity against Pseudomonas aeruginosa OC 4351 assessed as inhibition of growth by broth microdilution method; format: functional
Pseudomonas aeruginosa [12] = assay: Antimicrobial activity against Pseudomonas aeruginosa OC 4354 infected in immunocompromized SKH1 mouse assessed as log change in bacterial colony forming unit at 1.6 mg/kg/day, sc; format: functional; details: route subcutaneous; procedure, shortened: as §1
Plasma [13] = assay: fAUC (0-infinity) in immunocompromized SKH1 mouse plasma at 50 mg/kg, sc; format: ADME, organism-based; design: dose 50 mg/kg, route subcutaneous; details: in vivo; procedure, shortened: as §2
[14] = Tmax in immunocompetent SKH1 mouse plasma at 50 mg/kg, po; format: ADME, organism-based; design: dose 50 mg/kg, route oral; procedure, shortened: as §2
Plasma [15] = assay: fCmax in immunocompetent SKH1 mouse plasma at 50 mg/kg, po; format: ADME, organism-based; design: dose 50 mg/kg, route oral; details: in vivo; procedure, shortened: as §2
Staphylococcus aureus [16] = assay: Antimicrobial activity against methicillin-resistant Staphylococcus aureus OC 8525 infected immunocompetent SKH1 mouse assessed as lesion volume at 25 mg/kg/day, sc measured after 48 hrs postinfection (reference value: 1535 mm3); details: route subcutaneous
Staphylococcus aureus [17] = assay: Antimicrobial activity against methicillin-resistant Staphylococcus aureus OC 8525 infected immunocompetent SKH1 mouse assessed as lesion volume at 6.2 mg/kg/day, sc measured after 48 hrs postinfection (reference value: 1535 mm3); details: route subcutaneous
Plasma [18] = assay: fAUC (0-infinity) in immunocompetent SKH1 mouse plasma at 50 mg/kg, po; format: ADME, organism-based; design: dose 50 mg/kg, route oral; details: in vivo; procedure, shortened: as §2
Staphylococcus aureus [19] = assay: Antimicrobial activity against methicillin-susceptible Staphylococcus aureus Smith OC 4172 infected immunocompetent SKH1 mouse assessed as lesion volume at 25 mg/kg/day, sc measured after 48 hrs postinfection (reference value: 1181 mm3); details: route subcutaneous
Staphylococcus aureus [20] = assay: Antimicrobial activity against methicillin-susceptible Staphylococcus aureus Smith OC 4172 infected immunocompetent SKH1 mouse assessed as lesion volume at 1.6 mg/kg/day, sc measured after 48 hrs postinfection (reference value: 1181 mm3); details: route subcutaneous
Staphylococcus aureus [21] = assay: Antimicrobial activity against methicillin-susceptible Staphylococcus aureus Smith OC 4172 infected immunocompetent SKH1 mouse assessed as lesion volume at 6.2 mg/kg/day, sc measured after 48 hrs postinfection (reference value: 1181 mm3); details: route subcutaneous
Staphylococcus aureus [22] = assay: Antimicrobial activity against methicillin-resistant Staphylococcus aureus OC 8525 infected immunocompetent SKH1 mouse assessed as lesion volume at 1.6 mg/kg/day, sc measured after 48 hrs postinfection (reference value: 1535 mm3); details: route subcutaneous
[23] = Ratio of fAUC to MIC in Staphylococcus aureus OC 4172 infected sc dosed SKH1 mouse; format: functional
Procedure, shortened: (§3)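 Free-drug plasma AUC, converted from μg·min/ml to μg·h/ml, divided by the MIC of the infecting S. aureus strain.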

[24] = Protein binding in mouse plasma; format: ADME, cell-free; details: read-out: PPB (converted)
Staphylococcus aureus [25] = assay: Antimicrobial activity against methicillin-resistant Staphylococcus aureus OC 8525 infected immunocompetent SKH1 mouse assessed as lesion volume at 100 mg/kg/day, sc measured after 48 hrs postinfection (reference value: 1535 mm3); details: route subcutaneous
[26] = Half life in immunocompetent SKH1 mouse plasma at 50 mg/kg, po; format: ADME, organism-based; design: dose 50 mg/kg, route oral; procedure, shortened: as §2
[27] = Ratio of fAUC to MIC in Staphylococcus aureus OC 8525 infected sc dosed SKH1 mouse; format: functional; procedure, shortened: as §3

For `CO/N=C(\C(=O)N[C@@H]1C(=O)N2C(C(=O)[O-])=C(C[N+]3(C)CCCC3)CS[C@H]12)c1csc(N)n1`, the deltalog10CFU (Pseudomonas aeruginosa [1]) was 1.7, the deltalog10CFU (Pseudomonas aeruginosa [2]) was 2.1 and the fCmax (Plasma [3]) was 66 µg/mL. For the same compound, the deltalog10CFU (Pseudomonas aeruginosa [4]) was 2.1, the deltalog10CFU (Pseudomonas aeruginosa [5]) was 1 and the deltalog10CFU (Pseudomonas aeruginosa [6]) was 1.7. For the same compound, the deltalog10CFU (Pseudomonas aeruginosa [7]) was 2.9, the deltalog10CFU (Pseudomonas aeruginosa [8]) was 1.8 and the Tmax [9] was 7.5 min. For the same compound, the MIC (Pseudomonas aeruginosa [10]) was 32 µg/mL, the MIC (Pseudomonas aeruginosa [11]) was 4 µg/mL and the deltalog10CFU (Pseudomonas aeruginosa [12]) was 1.7. It also gave a fAUC (Plasma [13]) of 1790 µg·min/mL.
`CC(=O)NC[C@H]1CN(c2ccc(N3CCOCC3)c(F)c2)C(=O)O1` [LINEZOLID] showed a Tmax [14] of 30 min, a fCmax (Plasma [15]) of 14 µg/mL and an Activity (Staphylococcus aureus [16]) of 932 mm3. The Activity (Staphylococcus aureus [17]) was 1277 mm3, the fAUC (Plasma [18]) was 1795 µg·min/mL and the Activity (Staphylococcus aureus [19]) was 1018 mm3. It also gave an Activity (Staphylococcus aureus [20]) of 1407 mm3, an Activity (Staphylococcus aureus [21]) of 1234 mm3 and an Activity (Staphylococcus aureus [22]) of 1644 mm3. The fAUC/MIC [23] was 898, the fraction unbound [24] was 0.68 and the Activity (Staphylococcus aureus [25]) was 858 mm3. It also gave a half-life [26] of 102 min and a fAUC/MIC [27] of 449.
